Assay outcomes as filed in PubChem.
Pyk2 oligo antag – antagonists of human Pyk2 oligomerization; Q14289; Q293 cells, Pyk2 FERM NanoBiT luminescence; hits give low values; z-score (the deposit names both 25 µM and 10 µM); actives 0.83% (n = 99,000); AID 1347419;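 active means Z-score of -3 or lower, scaled per plate to the spread of control and sample wells; inactive means z-score above -3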;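 further: negative z-score means lost luminescence so less FERM oligomerization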
Target sequence (Q14289 whole entry, looked up): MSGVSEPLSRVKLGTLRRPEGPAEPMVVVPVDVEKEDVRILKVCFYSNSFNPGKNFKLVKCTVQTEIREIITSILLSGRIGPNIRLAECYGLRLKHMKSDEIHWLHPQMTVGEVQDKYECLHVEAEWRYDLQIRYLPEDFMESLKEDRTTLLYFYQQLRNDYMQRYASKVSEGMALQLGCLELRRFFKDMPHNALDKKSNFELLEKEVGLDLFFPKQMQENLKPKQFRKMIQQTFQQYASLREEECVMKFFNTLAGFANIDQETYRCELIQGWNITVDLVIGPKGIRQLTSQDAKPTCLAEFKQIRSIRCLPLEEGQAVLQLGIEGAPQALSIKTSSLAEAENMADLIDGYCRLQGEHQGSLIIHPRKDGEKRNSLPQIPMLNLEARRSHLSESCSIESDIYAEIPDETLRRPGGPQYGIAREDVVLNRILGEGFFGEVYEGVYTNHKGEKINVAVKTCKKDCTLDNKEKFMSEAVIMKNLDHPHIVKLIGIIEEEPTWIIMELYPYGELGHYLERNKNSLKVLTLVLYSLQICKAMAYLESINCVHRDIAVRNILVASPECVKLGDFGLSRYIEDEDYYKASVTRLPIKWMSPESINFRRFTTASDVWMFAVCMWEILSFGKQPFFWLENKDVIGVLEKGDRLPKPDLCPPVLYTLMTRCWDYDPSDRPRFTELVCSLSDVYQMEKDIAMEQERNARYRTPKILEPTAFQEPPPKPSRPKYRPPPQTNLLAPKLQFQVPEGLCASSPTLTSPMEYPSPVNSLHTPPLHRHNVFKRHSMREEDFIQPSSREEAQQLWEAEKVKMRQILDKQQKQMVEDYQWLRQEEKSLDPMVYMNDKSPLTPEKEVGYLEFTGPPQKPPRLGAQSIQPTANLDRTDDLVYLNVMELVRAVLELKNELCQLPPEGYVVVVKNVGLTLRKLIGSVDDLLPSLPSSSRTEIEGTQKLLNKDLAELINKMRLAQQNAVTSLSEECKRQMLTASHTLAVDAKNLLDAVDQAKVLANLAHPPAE
Jurkat viability – cytotoxic compounds reducing Jurkat cell viability. actives 1.2% (n = 56,000). inhibition, % at 4 µM. Jurkat E6.1 viability, ATP luminescence, 48 h;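 active means inhibition above the mean inhibition of all tested compounds plus 3 SD, cut at about 28% in these data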
MT1-MMP txn act – activates MT1-MMP transcription. actives 0.16% (n = 86,000). activation factor at 10 µM. HT1080 MT1-MMP promoter luciferase reporter, luminescence, overnight; hits give high values;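 active means activation factor of at least 2 for MT1-MMP transcription at 10 µM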
Fibroblast inh – blocks proliferation of human lung fibroblasts; LL 47 human lung fibroblast viability, ATP luminescence; hits give low values; viability, % at 10 µM; actives 1.1% (n = 85,000); AID 719;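 active means viability at or below 50% in the single dose screen; inactive means viability above 50%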;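 further: compound exposure lasted 72 h before the ATP readout; 100% = median luminescence of untreated cell-only wells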
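Assay system: human lung fibroblast line LL 47, low passage. Input: 1,150 fibroblasts seeded per well. Times: overnight cell rest, 72 h compound treatment at 37 °C. Evaluation: % viability of median cell-only signal. Technique: luminescent ATP detection, CellTiter-Glo. Control set: cell-only wells, no compound.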
H69AR growth 86K – growth inhibitors of human H69AR lung tumor cells. H69AR lung tumor viability, ATP luminescence, 72 h; hits give low values. viability, % at 10 µM. actives 6% (n = 85,000);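 active means viability at or below 40%; inactive means viability above 40%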;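 further: multidrug resistant small cell line overexpressing MRP-1 efflux transporter; 100% = mean luminescence of untreated control wells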
HUVEC prolif 384 – inhibitors of human endothelial cell proliferation. viability, % at 10 µM (by protocol). HUVEC proliferation, CellTiter-Glo luminescence, 72 h; hits give low values. actives 1.1% (n = 86,000);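 active means viability at or below 30%; inactive means viability above 30%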;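 further: 100% = median luminescence of DMSO-only cell control wells on each plate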
Active calls of the source: *; / = no result given. In the library only some 5.9% were active in any assay of this set; here they are far more common.

SMILES	Pyk2 oligo antag	Jurkat viability	MT1-MMP txn act	Fibroblast inh	H69AR growth 86K	HUVEC prolif 384
Cc1cc(C)nc(SC2=CS(=O)(=O)c3ccccc32)n1	-0.89	12	1.1	58	5.8*	94
CCOC(=O)CSc1nc2ccc(N3CCOCC3)cc2c(=O)n1Cc1ccc2c(c1)OCO2	/	/	1.2	91	94	88
CC1CCN(c2nc3ccc(C(=O)N4CCN(Cc5ccc6c(c5)OCO6)CC4)cc3s2)CC1	/	/	/	96	72	80
O=C(CCc1nc2ccccc2c(=O)[nH]1)N1CCN(C/C=C/c2ccccc2)CC1	1.2	9	1.1	101	91	85
Clc1ccc(CON/C=N/c2ncnc3sccc23)cc1	1.1	/	/	/	/	/
CCCCOc1ccc(/C(N)=N/O)cc1	-0.68	7	1.4	/	/	/
CN(C)C(=S)SCC(=O)Nc1cccc(C(F)(F)F)c1	-1.1	/	/	/	/	/
CCOc1ccc(N2C(=O)CN=C2Nc2ccccc2F)cc1	0.2	/	1.1	102	88	100
COc1ccc(N=c2ssnc2Cl)cc1	0.79	/	1.3	63	1.3*	92
O=C(O)c1ccc(Sc2nnc(-c3cccc(Br)c3)o2)c([N+](=O)[O-])c1	0.38	/	0.9	94	100	83
COc1cccc(C(=O)NC(Cc2ccccc2)c2ccc3c(c2)OCCCO3)c1 (centres undefined)	-0.65	/	/	/	/	/
COc1ccccc1-c1nn2c(-c3ccc(C(C)(C)C)cc3)nnc2s1	/	/	1.1	95	94	25*
O=C(c1cnn2c1NC(c1ccco1)CC2C(F)(F)F)N1CCN(c2cccc(Cl)c2)CC1 (centres undefined)	0.03	10	1.2	88	14*	58
C=CCOc1nc2c(c(=O)n(Cc3ccc(Cl)cc3)c(=O)n2C)n1C	-0.27	/	1.2	77	73	100
C=CCNC(=O)COC(=O)c1cc(S(=O)(=O)N2CCOCC2)ccc1N1CCCCC1	0.01	/	/	/	/	/
COC(=O)C(CC(=O)c1ccc(Br)cc1)n1ccnc1 (centres undefined)	/	0	1.1	28*	88	69
Cc1ccc(Cl)cc1N1CCN(CC(=O)Nc2ccc(CN3CCCCC3)cc2)CC1	-0.94	/	1.2	28*	2.9*	8.2*
CCC(C)NC(=O)c1ccccc1NC(=O)c1ccc(CSc2ccc(C)cc2)cc1 (centres undefined)	-0.19	/	/	/	/	/
Cc1cccc(-n2ncc3c(NCc4ccccc4)ncnc32)c1	/	83*	/	57	25*	57
O=C(NC1CCCCC1)C(c1ccncc1)N(CC1CCCO1)C(=O)C(F)(F)F (centres undefined)	-0.74	2	1.1	99	86	98
COc1ccccc1-n1c(=O)oc2ccc(Cl)cc2c1=O	-0.37	19	1.3	50	1.5*	20*
Cc1cccc(N2CCN(C(=O)COc3cc(=O)n(C)c4ccccc34)CC2C)c1 (centres undefined)	/	-1	/	/	/	/
COc1ccc(C(=O)c2ccc(N3CCN(C(=O)c4ccc(F)cc4)CC3)c(F)c2)cc1Br	1.9	/	1.1	97	36*	73
CCN1C(=O)/C(=C/N2CCc3ccccc32)SC1=S	-0.5	-8	1.8	98	70	99
O=C(NCC1CCS(=O)(=O)C1)NCC1CCS(=O)(=O)C1 (centres undefined)	0.24	/	1.1	96	97	95
SMILES	Pyk2 oligo antag	Jurkat viability	MT1-MMP txn act	Fibroblast inh	H69AR growth 86K	HUVEC prolif 384
COC(=O)/C(=C(/F)SCC(C)=O)C(F)(F)F	/	/	1.3	95	73	77
CCCc1ccc(Oc2cn[nH]c2-c2ccc(O)cc2O)cc1	-2.6	7	1.2	91	29*	61
O=C(Nc1nccs1)c1sc2ccccc2c1Cl	-0.87	/	/	/	/	/
Cc1ccc(-c2nn(CC(=O)Nc3ccc4c(c3)nc3n4CCOC3)c(=O)c3ccccc23)cc1	0.81	2	1.1	96	89	50
CCc1cccc2c(C(=O)Cn3nnc(-c4ccc(OC)c(OC)c4)n3)c[nH]c12	-1.9	/	1.1	93	39*	80
O=c1oc2ccccc2c(Nc2ccc3ccccc3c2)c1[N+](=O)[O-]	-1.6	/	1.2	90	19*	59
Cc1cc(NC2CCCCC2)nc(-c2ccccc2O)n1	-0.53	/	1.3	90	38*	74
O=C(CSc1nnnn1C1CCCCC1)Nc1nc2c(s1)CCCC2	-1.4	-2	1	96	49	73
C[C@@H](C(=O)N[C@@H](CO)Cc1ccccc1)[C@@H]1C[C@@]1(C)[C@@H](NC(=O)OCc1ccccc1)c1ccccc1	/	/	1.2	/	/	/
CCCc1cc(C(=O)Nc2cc(Br)ccc2O)no1	/	46*	1.5	97	52	97
Clc1cccc(-c2nc(NCc3cccnc3)c3ccccc3n2)c1	-3.7*	/	/	/	/	/
COC(=O)c1ccccc1NC(=O)c1ccc2c(c1)C(=O)N(Cc1ccco1)C2=O	1.3	-6	1	107	11*	92
Cc1noc(C)c1CSc1nc2ccccc2c(=O)n1-c1ccccc1	-0.85	89*	0.7	58	17*	61
CC(C)C(=O)NC(Nc1cccc2cccnc12)C(Cl)(Cl)Cl (centres undefined)	-0.84	/	/	/	/	/
c1ccc(Nc2ncnc3sc4c(c23)CCC4)cc1	-0.5	/	/	/	/	/
CC(C)CCSc1nc(N2CCOCC2)c2c(c1C#N)CC(C)(C)OC2	-1.3	-4	1.2	88	60	80
N#Cc1c(N)nc(SCC(=O)NC2CCCCC2)c(C#N)c1-c1ccc(Cl)cc1	0.09	-1	1.2	66	36*	66
CCNc1ccc2c(Cl)cc(=O)oc2c1	/	5	1.3	102	37*	95
NC1=NC2(CCCCC2)n2c(nc3ccccc32)N1	-0.33	-2	1.3	87	92	88
COc1ccc(/C=C/C(=O)c2c(O)cc(C)oc2=O)c(OC)c1	-0.54	/	/	/	/	/
CCc1nnc(NC(=O)CSc2nccn2-c2cccc(C)c2C)s1	/	32	1.1	91	18*	82
Cc1cccc(OCc2nc(-c3ccccn3)n[nH]2)c1	0.8	/	1.1	100	34*	78
CNc1ccc(Br)cc(C(=O)/C=C/c2cccc(OC)c2OC)c1=O	0.02	/	1.7	85	5.3*	31
O=C(NCc1ccco1)c1cccn2c(=O)c3cc4ccccc4cc3nc12	/	/	1.5	87	21*	53
CN1CCN(/C=N/C2=C(C#N)C(c3ccccc3)C3=C(CC(C)(C)CC3=O)O2)CC1 (centres undefined)	-0.87	/	1.1	92	39*	86
O=[N+]([O-])c1ccc(-c2nnc(CSc3nc(-c4ccccc4)nc4ccc(F)cc34)o2)cc1	/	/	1.3	85	73	78
c1ccc(CNn2c(N3CCOCC3)nc3ccccc32)cc1	-0.79	0	1	101	97	100
